Screening data (PubChem)
Shown are actives, neighbours in structure and some others; about 2% of the full set was active somewhere.
HKDC1 inh: blocks human hexokinase HKDC1 activity | actives 0.16% (n = 340,000) | Q2TB90 | recombinant HKDC1, G6PDH/diaphorase resazurin coupled fluorescence | inhibition, % at 20 µM;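 active = inhibition above about 35% when tested at 20 µM, limit read from the data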
Target sequence (Q2TB90 whole entry, looked up): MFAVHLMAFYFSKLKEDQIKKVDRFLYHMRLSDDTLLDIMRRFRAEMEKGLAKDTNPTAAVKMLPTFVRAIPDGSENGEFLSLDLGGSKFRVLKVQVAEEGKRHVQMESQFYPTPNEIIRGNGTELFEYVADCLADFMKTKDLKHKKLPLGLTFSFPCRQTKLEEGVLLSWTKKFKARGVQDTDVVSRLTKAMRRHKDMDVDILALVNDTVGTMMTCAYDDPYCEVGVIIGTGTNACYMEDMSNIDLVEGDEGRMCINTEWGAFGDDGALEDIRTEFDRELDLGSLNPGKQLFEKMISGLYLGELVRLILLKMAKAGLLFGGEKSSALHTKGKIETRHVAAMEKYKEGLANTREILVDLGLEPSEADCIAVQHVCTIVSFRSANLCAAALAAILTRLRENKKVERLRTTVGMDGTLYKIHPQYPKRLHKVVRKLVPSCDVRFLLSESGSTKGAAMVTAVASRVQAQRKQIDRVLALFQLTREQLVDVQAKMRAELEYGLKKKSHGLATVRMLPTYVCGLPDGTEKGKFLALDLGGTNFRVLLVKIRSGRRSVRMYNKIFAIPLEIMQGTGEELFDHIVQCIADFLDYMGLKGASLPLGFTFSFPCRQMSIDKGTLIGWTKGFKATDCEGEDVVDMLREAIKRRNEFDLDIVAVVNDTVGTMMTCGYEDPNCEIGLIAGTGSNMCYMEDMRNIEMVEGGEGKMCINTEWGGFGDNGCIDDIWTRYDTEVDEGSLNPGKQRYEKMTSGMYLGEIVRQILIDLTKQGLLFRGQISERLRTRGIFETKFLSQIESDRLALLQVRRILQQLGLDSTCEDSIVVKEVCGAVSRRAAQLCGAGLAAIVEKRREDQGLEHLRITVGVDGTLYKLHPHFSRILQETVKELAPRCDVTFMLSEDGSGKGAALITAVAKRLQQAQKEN
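Incubation: 90 min at room temperature in dark / Material: recombinant HKDC1 (HK5) hexokinase enzyme, produced in-house / Quantity: enzyme 5 µg/mL final / Compound: one dose of 20 µM, 1% DMSO / Reagent: glucose and ATP substrates / Buffer or medium: Tris pH 8.0 buffer with MgCl2, Tween-20, BSA, BME / Technique: resorufin fluorescence at 613 nm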
ATG4B inhibitor: ATG4B (human) cysteine protease inhibition; ATG4B cleavage of LC3-PLA2, NBD-HPC fluorescence, 1 h; actives 0.51% (n = 340,000); inhibition, % at 8.33 µM; in the data active = inhibition above about 40%
IMP-1 inh: inhibitors of Pseudomonas aeruginosa IMP-1 metallo-beta-lactamase; AID 1556; inhibition, % at 5.6 µM; actives 0.45% (n = 290,000); purified IMP-1, nitrocefin hydrolysis, epi-absorbance fluorescence;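 active = inhibition above the mean plus 3 SD of all compounds in the same screening run, cut at about 4.5% in these data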
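System: purified IMP-1; amount: IMP-1 0.2 nM before substrate addition; compound: single dose, 5.6 µM; times: 25 °C, 15 min preincubation, 25 min reaction; signal: Epi-absorbance via hydrolysed-nitrocefin quenching of white-plate fluorescence, 480/530 nm, EDTA stop; benchmarks: DMSO with and without IMP-1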
VIM-2 inhibitor: blocks Pseudomonas aeruginosa VIM-2 metallo-beta-lactamase; purified VIM-2, nitrocefin hydrolysis, epi-absorbance fluorescence; inhibition, % at 5.6 µM; actives 0.89% (n = 290,000); AID 1527;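 active = inhibition above the mean of all tested compounds plus 3 SD, cutoff set per screening run, cut at about 7.5% in these data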;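 also: red hydrolysis product quenches plate fluorescence so inhibitors raise well fluorescence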
MIN6 prolif-1: induces beta-cell replication in MIN6 cells; MIN6 cells proliferation, ATPlite luminescence, 48 h; cells starved in 0.2% serum; 100% = growth in 10% serum; proliferation, % at 10 µM; actives 0.29% (n = 330,000);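 active = compounds whose signal lies at least 3.5 SD above the mean of all wells on their plate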
PvdQ acylase: blocks Pseudomonas aeruginosa PvdQ acylase activity; purified PvdQ acylase, fluorescence plate reader; inhibition, % at 10 µM; actives 0.063% (n = 340,000); AID 488965; in the data active = inhibition above about 30%, passing the limit was not always enough
MIN6 prolif-2: MIN6 beta-cell replication induction, confirmed; shares compounds with MIN6 prolif-1; MIN6 beta-cell proliferation, ATPlite luminescence, 48 h; cells kept in 0.2% serum; scaled between 0.2% and 10% serum; proliferation increase, % at 50 µM; 920 tested, under 10 active;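 active = proliferation increase above 40% at any of the four tested concentrations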
HKDC1 act conf: confirmation of human HKDC1 activators; inhibition, % at 20 µM; actives 14% (n = 740); shares compounds with HKDC1 inh; recombinant HKDC1, G6PDH/diaphorase resazurin fluorescence; stronger effect = lower value;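 active = inhibition at or below a set negative limit, negative inhibition meaning the enzyme was activated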
ATG4B confirm: confirmation of human ATG4B inhibitors; shares compounds with ATG4B inhibitor; actives 92% (n = 320); inhibition, % at 8.33 µM; AID 504757; ATG4B protease fluorescent substrate cleavage assay; in the data active = inhibition above about 39%
PLA2 counter: counter-screen for ATG4B inhibitors: human phospholipase A2. inhibition, % at 8.33 µM. shares compounds with ATG4B inhibitor. purified PLA2, NBD-C6-HPC fluorescence, 45 min. actives 66% (n = 1,600); in the data active = inhibition above about 50%
A number is an active result; n = inactive; x = not tested or not shown; ! = not active in a repeat.

SMILES	HKDC1 inh	ATG4B inhibitor	IMP-1 inh	VIM-2 inhibitor	MIN6 prolif-1	PvdQ acylase	HKDC1 act conf	others
Cc1cc(/C=C2\C(=O)NC(=O)N(c3ccc(Cl)cc3)C2=O)c(C)n1-c1sc2c(c1C#N)CCCC2	69	43	5.3	n	n	n	n	ATG4B confirm=63;PLA2 counter=n
O=C1NC(=S)N(c2ccc(F)cc2)C(=O)/C1=C\c1ccoc1	51	85	n	n	x	n	n
CCOP(=O)(OCC)C1(O)C(=O)Nc2ccc(Br)cc21 (centres undefined)	n	n	n	n	n	n	x
Cc1ccc2c(C)c3ccc4ccccc4c3c[n+]2c1	n	n	x	x	x	n	-65
CC1(C)C(C(=O)N2CCN(c3ccc(Cl)cc3)CC2)C1(C)C	n	n	n	n	n	n	x
O=C1NC(=S)N(c2ccc(F)cc2)C(=O)/C1=C/c1ccco1	x	x	n	n	n	x	x
COc1cc2c(cc1OC)C(C(=O)N(C)C1CCCCC1)C1CCCCN1C2=O (centres undefined)	n	n	n	n	n	n	x
CCOC(=O)c1c(-n2c(C)cc(/C=C3\C(=O)NC(=O)N(C)C3=O)c2C)sc2c1CCCC2	51	n	n	n	n	n	n
CC[C@H](C)/C=C(C)/C=C/C1=CC2=C(Cl)C(=O)[C@@](C)(OC(C)=O)C(=O)C2=CO1	63	67	x	x	n	n	n
NC(=O)c1ccc(N=Cc2c(O)n(Cc3ccco3)c(=O)[nH]c2=O)cc1	36	n	n	n	n	n	n
COC(=O)C1=C(c2ccc(Cl)c(C(F)(F)F)c2)C[C@@H]2CC[C@H]1N2C(=O)NCc1ccco1	n	n	x	x	n	n	x
O=c1c2ccccc2nc(/C=C/c2ccccc2O)n1-c1ccccc1O	x	x	n	n	n	n	x
CCCN1CCO[C@@H]2c3cc(O)ccc3OC[C@H]21	n	n	x	x	n	n	x
O=C(O)CC1OCC=C2CN3CCC45c6ccccc6NC4C1C2CC35 (centres undefined)	n	n	n	n	n	n	x
O=C(c1c[nH]c2ccc(S(=O)(=O)N3CCOCC3)cc2c1=O)N1CCC2(CC1)OCCO2	n	n	n	n	n	n	x
CCCCCCn1c(=O)c(C(=O)Nc2ncccc2C)c(O)c2ccccc21	n	n	n	n	6.6	n	x	MIN6 prolif-2=n
O=C1C(=O)N(c2ccccc2)P(=O)(N(CCCl)CCCl)N1c1ccccc1	n	n	x	x	x	n	x
COc1ccccc1N=Cc1c(O)n(C)c(=O)n(C)c1=O	n	n	n	n	n	n	x
COC(=O)C1=C(c2ccccc2)C[C@@H]2CC[C@H]1N2C(=O)NCc1cccc2ccccc12	n	n	x	x	n	n	x
O=C(O)CC1OCC=C2CN3CCC45C6=CC(=O)C(=O)C([N+](=O)[O-])=C6NC4C1C2CC35 (centres undefined)	43	n	n	n	x	n	n
CC(C)N(CCC(C(N)=O)(c1ccccc1)c1ccccn1)C(C)C (centres undefined)	n	n	n	n	13!	n	x	MIN6 prolif-2=n
CN1CC[C@@]2(C)c3cc(O)ccc3N(C)[C@@H]12	n	n	x	x	x	n	n
N#Cc1ccc(NC(=O)CN2CCCCCC2)cc1Cl	n	n	n	n	n	n	x
COC(=O)C1=C(c2cc3ccccc3o2)C[C@@H]2CC[C@H]1N2C(=O)NCc1ccc(C(F)(F)F)cc1	n	n	x	x	n	n	x
Oc1ccc(CC2(N3CCCC3)CCCCC2)cc1	n	n	n	n	n	n	x
SMILES	HKDC1 inh	ATG4B inhibitor	IMP-1 inh	VIM-2 inhibitor	MIN6 prolif-1	PvdQ acylase	HKDC1 act conf	others
CCN(CC)c1ccc(N=Cc2c(O)n(Cc3ccco3)c(=O)[nH]c2=O)cc1	n	n	n	n	n	n	x
COC(=O)C1=C(C(=O)OC)SC2(S1)C(C(=O)OC)=C(C(=O)OC)Sc1c2ssc1=O	n	n	x	x	x	n	-89
COC(=O)C1CN(C#N)N(c2ccc(Cl)cc2)C12c1ccccc1-c1ccccc12 (centres undefined)	87	n	n	n	n	n	n
COc1ccc(OC)c(N2C(=O)/C(=C/c3ccco3)C(=O)NC2=S)c1	82	87	n	n	n	x	n
COc1ccc(CC(=O)Nc2ccc(C#N)c(Cl)c2)cc1S(=O)(=O)N1CCOCC1	n	n	n	n	n	n	x
O=C1CC=C2C3CC4N(CCC45c4cc(O)c(O)cc4N1C25)CC3=CCBr (centres undefined)	45	n	x	x	x	n	n
N#CC(C#N)=Cc1ccc(C=C(C#N)C#N)cc1	38	n	n	n	x	n	n
COc1ccc(NC(=O)C2C3CCC(O3)C2C(=O)O)c(OC)c1 (centres undefined)	n	n	n	n	6.7	n	x	MIN6 prolif-2=n
Cn1c(=O)c2c(nc(N/N=C/c3c(O)n(C4CCCCC4)c(=S)[nH]c3=O)n2C)n(C)c1=O	n	n	n	n	n	n	-49
CC1(C)CCCN1CCC(C(N)=O)(c1ccccc1)c1ccccc1	n	n	x	x	x	n	x
COc1ccc(CC(C)NC2CCCCCC2)cc1 (centres undefined)	n	n	n	n	6.1	n	x	MIN6 prolif-2=n
CN1CCCN(C(=O)COc2ccccc2Br)CC1	n	n	n	n	n	n	x
O=c1c2ccccc2nc(/C=C/c2ccccc2F)n1-c1ccccc1O	n	62	n	n	n	n	x	PLA2 counter=70
O=C1CC=C2C3CC4N(CCC45c4ccccc4N1C25)CC3=CCO (centres undefined)	n	n	x	x	x	n	x
COC(=O)C1=C(c2ccc(C(C)=O)cc2)C[C@@H]2CC[C@H]1N2C(=O)NCCCOC(C)C	n	n	x	x	n	n	x
CC(=NCc1cccnc1)c1c(O)n(-c2ccccc2C)c(=O)[nH]c1=O	n	n	n	n	n	n	x
CCOC(=O)C(O)(c1ccc(N(CC)S(=O)(=O)c2ccc(C)cc2)cc1)C(F)(F)F (centres undefined)	n	n	n	n	n	n	x
CN(C)C(=O)On1c(-c2ccccc2)nc2ccc(Cl)cc21	n	n	n	n	12	n	x	MIN6 prolif-2=n
